Laboratory results from ChEMBL document CHEMBL1146100, “Refinement of the benzodiazepine receptor site topology by structure-activity relationships of new N-(heteroarylmethyl)indol-3-ylglyoxylamides” (J Med Chem, 2006).

Legend:
[1] = target: GABA-A receptor; anion channel; assay: Displacement of [3H]flumazenil from GABA-A receptor in bovine brain membranes; type: cell membranes, Bos taurus
[2] = target: GABA A receptor alpha-5/beta-3/gamma-2 (Rattus norvegicus, UniProt P18508+P19969+P63079); assay: Displacement of [3H]flumazenil from rat GABA-Aalpha5 receptor plus beta-3-gamma-2 in HEK293 cells; type: cell-based
GABA A receptor alpha-5/beta-3/gamma-2, sequence (P18508 whole entry): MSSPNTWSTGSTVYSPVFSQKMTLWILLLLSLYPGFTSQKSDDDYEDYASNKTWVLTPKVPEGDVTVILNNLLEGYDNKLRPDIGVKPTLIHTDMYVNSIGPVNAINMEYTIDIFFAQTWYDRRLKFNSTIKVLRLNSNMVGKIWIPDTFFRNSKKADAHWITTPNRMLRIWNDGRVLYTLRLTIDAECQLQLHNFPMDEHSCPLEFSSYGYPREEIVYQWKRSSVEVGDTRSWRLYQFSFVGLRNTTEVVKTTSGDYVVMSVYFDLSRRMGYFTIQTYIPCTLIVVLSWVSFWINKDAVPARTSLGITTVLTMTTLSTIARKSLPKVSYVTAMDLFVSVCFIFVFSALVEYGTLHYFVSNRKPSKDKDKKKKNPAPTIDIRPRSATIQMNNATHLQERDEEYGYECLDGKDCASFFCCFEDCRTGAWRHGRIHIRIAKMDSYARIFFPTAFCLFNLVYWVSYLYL
GABA A receptor alpha-5/beta-3/gamma-2, sequence (P19969 whole entry): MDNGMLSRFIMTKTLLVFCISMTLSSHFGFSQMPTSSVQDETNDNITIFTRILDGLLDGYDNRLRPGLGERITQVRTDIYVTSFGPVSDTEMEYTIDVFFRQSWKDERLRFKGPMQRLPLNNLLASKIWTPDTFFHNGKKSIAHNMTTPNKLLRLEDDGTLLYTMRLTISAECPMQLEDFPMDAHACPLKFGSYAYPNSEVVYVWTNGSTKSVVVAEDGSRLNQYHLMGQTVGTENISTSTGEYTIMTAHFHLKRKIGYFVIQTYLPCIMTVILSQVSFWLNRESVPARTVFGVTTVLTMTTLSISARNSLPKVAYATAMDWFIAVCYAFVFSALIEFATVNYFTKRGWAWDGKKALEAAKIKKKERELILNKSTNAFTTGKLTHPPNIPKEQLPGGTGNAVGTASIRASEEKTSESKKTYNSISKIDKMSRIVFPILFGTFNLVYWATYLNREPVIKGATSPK
GABA A receptor alpha-5/beta-3/gamma-2, sequence (P63079 whole entry): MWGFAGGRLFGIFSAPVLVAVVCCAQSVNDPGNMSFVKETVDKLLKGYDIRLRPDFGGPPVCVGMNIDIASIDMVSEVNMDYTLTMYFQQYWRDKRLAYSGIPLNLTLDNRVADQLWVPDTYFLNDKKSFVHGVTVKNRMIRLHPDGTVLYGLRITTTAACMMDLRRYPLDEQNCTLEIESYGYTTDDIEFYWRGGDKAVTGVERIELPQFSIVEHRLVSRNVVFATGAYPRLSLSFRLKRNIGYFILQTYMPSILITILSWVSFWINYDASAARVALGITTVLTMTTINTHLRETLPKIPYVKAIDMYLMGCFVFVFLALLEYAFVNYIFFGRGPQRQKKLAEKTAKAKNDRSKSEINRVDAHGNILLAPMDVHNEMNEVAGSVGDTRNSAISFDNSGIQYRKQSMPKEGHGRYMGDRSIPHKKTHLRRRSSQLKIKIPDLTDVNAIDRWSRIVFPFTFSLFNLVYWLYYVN
Procedure, shortened: (§1)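 Membranes from HEK293 cells stably expressing rat GABA-A subtypes (37 °C, 5% CO2, DMEM/F-12 with 10% FBS). Cells harvested, homogenized in 10 mM potassium phosphate pH 7.4, centrifuged at 48 000g for 30 min at 4 °C, washed twice, resuspended in the same buffer plus 100 mM KCl. Incubated with 1-2 nM [3H]flumazenil for 1 h at 4 °C to equilibrium. Nonspecific binding defined with 10^-5 M diazepam.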

[3] = target: GABA A receptor alpha-2/beta-2/gamma-2 (Rattus norvegicus, UniProt P18508+P23576+P63138); assay: Displacement of [3H]flumazenil from rat GABA-Aalpha2 receptor plus beta-2-gamma-2 in HEK293 cells; type: cell-based; procedure, shortened: as §1
GABA A receptor alpha-2/beta-2/gamma-2, sequence (P18508 whole entry): as the sequence (P18508 whole entry) above
GABA A receptor alpha-2/beta-2/gamma-2, sequence (P23576 whole entry): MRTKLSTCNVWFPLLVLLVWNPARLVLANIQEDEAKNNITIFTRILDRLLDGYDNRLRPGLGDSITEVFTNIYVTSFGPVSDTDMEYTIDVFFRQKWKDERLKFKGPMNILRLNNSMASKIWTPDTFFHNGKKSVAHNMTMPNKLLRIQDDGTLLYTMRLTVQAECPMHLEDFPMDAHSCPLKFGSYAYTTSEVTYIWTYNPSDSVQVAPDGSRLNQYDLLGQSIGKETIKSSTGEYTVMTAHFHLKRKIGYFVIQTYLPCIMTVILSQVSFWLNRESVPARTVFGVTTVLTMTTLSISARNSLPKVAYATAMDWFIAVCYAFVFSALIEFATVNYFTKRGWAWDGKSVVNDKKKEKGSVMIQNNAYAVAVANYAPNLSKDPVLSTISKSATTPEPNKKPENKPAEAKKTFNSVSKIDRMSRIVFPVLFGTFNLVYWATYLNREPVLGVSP
GABA A receptor alpha-2/beta-2/gamma-2, sequence (P63138 whole entry): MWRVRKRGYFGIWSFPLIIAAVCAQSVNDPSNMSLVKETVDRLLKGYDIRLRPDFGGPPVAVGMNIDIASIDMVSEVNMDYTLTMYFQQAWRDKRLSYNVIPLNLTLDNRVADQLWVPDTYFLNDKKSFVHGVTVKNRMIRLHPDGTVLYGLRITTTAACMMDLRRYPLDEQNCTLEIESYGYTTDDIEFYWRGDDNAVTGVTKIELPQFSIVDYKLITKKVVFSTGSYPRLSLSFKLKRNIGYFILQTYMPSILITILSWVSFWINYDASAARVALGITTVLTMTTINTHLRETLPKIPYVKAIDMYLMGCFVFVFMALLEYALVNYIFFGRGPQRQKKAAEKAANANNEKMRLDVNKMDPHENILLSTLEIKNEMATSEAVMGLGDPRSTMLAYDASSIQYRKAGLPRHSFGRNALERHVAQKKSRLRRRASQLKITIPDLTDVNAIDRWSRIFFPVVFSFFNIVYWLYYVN

[4] = target: GABA-A receptor; alpha-1/beta-2/gamma-2 (Rattus norvegicus, UniProt P18508+P62813+P63138); assay: Displacement of [3H]flumazenil from rat GABA-Aalpha1 receptor plus beta-2-gamma-2 in HEK293 cells; type: cell-based; procedure, shortened: as §1
GABA-A receptor; alpha-1/beta-2/gamma-2, sequence (P18508 whole entry): as the sequence (P18508 whole entry) above
GABA-A receptor; alpha-1/beta-2/gamma-2, sequence (P62813 whole entry): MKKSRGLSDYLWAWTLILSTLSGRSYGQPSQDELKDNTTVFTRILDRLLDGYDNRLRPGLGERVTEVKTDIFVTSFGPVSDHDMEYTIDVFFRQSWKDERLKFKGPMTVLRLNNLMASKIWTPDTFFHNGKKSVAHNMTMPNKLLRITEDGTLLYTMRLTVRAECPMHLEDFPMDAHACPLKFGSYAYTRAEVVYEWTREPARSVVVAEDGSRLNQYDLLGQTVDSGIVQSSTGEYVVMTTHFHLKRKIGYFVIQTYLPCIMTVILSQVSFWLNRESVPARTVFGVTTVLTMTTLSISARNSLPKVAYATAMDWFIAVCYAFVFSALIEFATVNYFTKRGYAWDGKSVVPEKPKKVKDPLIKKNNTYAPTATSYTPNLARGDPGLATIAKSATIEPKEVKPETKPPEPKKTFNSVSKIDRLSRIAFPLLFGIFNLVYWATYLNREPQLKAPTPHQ
GABA-A receptor; alpha-1/beta-2/gamma-2, sequence (P63138 whole entry): as the sequence (P63138 whole entry) above

[5] = target: GABA A receptor alpha-5/beta-3/gamma-2 (Rattus norvegicus) (UniProt P18508+P19969+P63079); assay: Inhibition of [3H]flumazenil binding to rat GABA-Aalpha5 receptor plus beta-3-gamma-2 at 10 uM in HEK293 cells; type: cell-based
[6] = target: GABA A receptor alpha-2/beta-2/gamma-2 (Rattus norvegicus) (UniProt P18508+P23576+P63138); assay: Inhibition of [3H]flumazenil binding to rat GABA-Aalpha2 receptor plus beta-2-gamma-2 at 10 uM in HEK293 cells; type: cell-based

SMILES	Ki [1]	also measured
O=C(NCc1ccccn1)C(=O)c1c[nH]c2ccc([N+](=O)[O-])cc12	439 nM	–
O=C(NCc1cc[nH]c1)C(=O)c1c[nH]c2ccc([N+](=O)[O-])cc12	21 nM	Ki [2]: 1600 nM; Ki [3]: 154 nM; Ki [4]: 9.2 nM
O=C(NCc1ncc[nH]1)C(=O)c1c[nH]c2ccc([N+](=O)[O-])cc12	> 10000 nM	–
O=C(NCc1ccncc1)C(=O)c1c[nH]c2ccccc12	426 nM	–
Cn1cccc1CNC(=O)C(=O)c1c[nH]c2ccc([N+](=O)[O-])cc12	134 nM	–
O=C(NCc1ccncc1)C(=O)c1c[nH]c2ccc([N+](=O)[O-])cc12	770 nM	–
O=C(NCc1ccsc1)C(=O)c1c[nH]c2ccc([N+](=O)[O-])cc12	148 nM	–
Cc1ccc(CNC(=O)C(=O)c2c[nH]c3ccccc23)o1	249 nM	–
O=C(NCc1ccoc1)C(=O)c1c[nH]c2ccccc12	447 nM	–
O=C(NCc1ccc[nH]1)C(=O)c1c[nH]c2ccc([N+](=O)[O-])cc12	33 nM	Ki [3]: 585 nM; inhibition [5]: 5%; Ki [4]: 73.5 nM
O=C(NCc1ncc[nH]1)C(=O)c1c[nH]c2ccccc12	1750 nM	–
O=C(NCc1cc2ccccc2[nH]1)C(=O)c1c[nH]c2ccc([N+](=O)[O-])cc12	> 10000 nM	–
Cn1cccc1CNC(=O)C(=O)c1c[nH]c2ccccc12	4590 nM	–
O=C(NCc1ccco1)C(=O)c1c[nH]c2ccccc12	324 nM	–
O=C(NCc1ccsc1)C(=O)c1c[nH]c2ccccc12	212 nM	–
O=C(NCc1cccnc1)C(=O)c1c[nH]c2ccccc12	105 nM	–
O=C(NCc1cccnc1)C(=O)c1c[nH]c2ccc([N+](=O)[O-])cc12	483 nM	–
O=C(NCc1ccoc1)C(=O)c1c[nH]c2ccc([N+](=O)[O-])cc12	22 nM	Ki [3]: 236 nM; inhibition [5]: 9%; Ki [4]: 56.6 nM
O=C(NCc1ccc[nH]1)C(=O)c1c[nH]c2ccccc12	531 nM	inhibition [6]: 47%; Ki [2]: 1500 nM; Ki [4]: 271 nM
O=C(NCc1cc[nH]c1)C(=O)c1c[nH]c2ccccc12	204 nM	inhibition [6]: 46%; Ki [2]: 681 nM; Ki [4]: 272 nM
O=C(NCc1ccccn1)C(=O)c1c[nH]c2ccccc12	6000 nM	–
O=C(NCc1cc2ccccc2[nH]1)C(=O)c1c[nH]c2ccccc12	1130 nM	–
O=C(NCc1ccco1)C(=O)c1c[nH]c2ccc([N+](=O)[O-])cc12	12.6 nM	Ki [3]: 155 nM; inhibition [5]: 28%; Ki [4]: 20 nM
O=C(NCc1cccs1)C(=O)c1c[nH]c2ccccc12	285 nM	–
O=C(NCc1cccs1)C(=O)c1c[nH]c2ccc([N+](=O)[O-])cc12	128 nM	–
Cc1ccc(CNC(=O)C(=O)c2c[nH]c3ccc([N+](=O)[O-])cc23)o1	15.6 nM	–
